We go through two molecules from ChEMBL document CHEMBL4373644, “Fungal natural alkaloid schizocommunin activates the aryl hydrocarbon receptor pathway” (Medchemcomm, 2019).

For data set [1], the system named is Huh-7. The data set can be described thus: Cytotoxicity against human HuH7 cells assessed as reduction in metabolic activity after 24 hrs by MTT assay. Format: ADME, cell-based. As to conditions: Huh-7, 24 h; call rule not given here. The method in brief:
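Huh7 cells seeded 10 000 per well, next day given serial dilutions of 0.012–200 μM (2% final DMSO) for 24 h. After a PBS wash, cells incubated 3 h with MTT at 2.5 mg mL–1; crystals dissolved in DMSO, absorbance read at 562 nm and normalised to mock; EC50 from dose–response curve.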
For orientation: Tetrazolium dyes change colour on reduction, which living cells bring about.

The target of data set [2] is T1, CYP1A1 (via AhR) (Homo sapiens, UniProt P35869).
T1 sequence (P35869 whole entry): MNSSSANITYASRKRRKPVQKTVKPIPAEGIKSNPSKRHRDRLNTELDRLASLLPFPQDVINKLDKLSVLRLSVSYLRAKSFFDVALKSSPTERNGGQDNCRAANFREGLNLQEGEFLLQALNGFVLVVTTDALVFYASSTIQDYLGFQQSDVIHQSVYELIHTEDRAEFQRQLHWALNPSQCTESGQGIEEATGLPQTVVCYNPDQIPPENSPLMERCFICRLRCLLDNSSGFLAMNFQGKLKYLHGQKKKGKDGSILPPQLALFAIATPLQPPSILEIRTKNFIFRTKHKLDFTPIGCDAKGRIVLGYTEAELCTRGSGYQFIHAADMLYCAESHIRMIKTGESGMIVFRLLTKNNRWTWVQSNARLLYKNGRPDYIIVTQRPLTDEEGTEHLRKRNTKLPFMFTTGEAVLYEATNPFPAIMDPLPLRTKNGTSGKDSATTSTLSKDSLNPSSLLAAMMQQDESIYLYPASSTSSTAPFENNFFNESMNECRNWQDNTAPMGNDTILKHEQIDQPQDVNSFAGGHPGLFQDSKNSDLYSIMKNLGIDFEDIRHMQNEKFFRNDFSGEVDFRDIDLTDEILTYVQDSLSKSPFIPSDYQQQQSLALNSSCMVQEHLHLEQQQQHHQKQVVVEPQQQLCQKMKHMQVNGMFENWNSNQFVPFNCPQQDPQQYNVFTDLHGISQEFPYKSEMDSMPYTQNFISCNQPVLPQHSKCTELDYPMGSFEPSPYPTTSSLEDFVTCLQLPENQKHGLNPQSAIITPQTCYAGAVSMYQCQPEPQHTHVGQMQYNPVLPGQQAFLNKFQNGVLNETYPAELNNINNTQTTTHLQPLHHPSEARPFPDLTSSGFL
The data set can be described thus: Agonist activity at AhR in human HuH7 cells assessed as increase in CYP1A1 expression at 10 uM after 24 hrs by microarray analysis relative to control. Format: ADME, cell-based. The note with it: read-out: FC. The method in brief:
(§1)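 Transcriptome screen in Huh7 cells seeded 2.75 × 10^5 per well and treated 24 h with 10 μM or 0.5 μM compound (0.1% final DMSO) or DMSO mock. RNA isolated by column kit and profiled on microarray; expression given as fold change versus mock.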

The target in data set [3] is T2, CYP1B1 (via AhR) (Homo sapiens, UniProt P35869).
T2 sequence (P35869 whole entry): T1 sequence (P35869 whole entry)
The data set can be described thus: Agonist activity at AhR in human HuH7 cells assessed as increase in CYP1B1 expression at 10 uM after 24 hrs by microarray analysis relative to control. As to conditions: read-out: FC. Format: ADME, cell-based. Summed up:
as §1

In data set [4] the target is T3, Aryl hydrocarbon receptor (Homo sapiens, UniProt P35869).
T3 sequence (P35869 whole entry): T1 sequence (P35869 whole entry)
Briefly: Agonist activity at AhR in human HuH7 cells assessed as increase in CYP1B1 expression at 10 uM after 24 hrs by RT-qPCR analysis. Format: ADME, cell-based. Summed up: (§2)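 Huh7 hepatoma cells in DMEM with 10% FBS at 37 °C, seeded 2.75 × 10^5 per well the day before. Exposed 24 h to 10 μM or 0.5 μM compound, 0.1% final DMSO, against DMSO-only mock. RT-qPCR with 18S rRNA normalisation; fold change by 2–ΔΔCt relative to mock; n = 5; unpaired two-tailed t-test, p < 0.05.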
In general terms: In qPCR the cycle at which signal appears reflects the starting amount.

Data set [5] concerns the target T3, Aryl hydrocarbon receptor. The data set can be described thus: Agonist activity at AhR in human HuH7 cells assessed as increase in UGT1A expression at 10 uM after 24 hrs by RT-qPCR analysis. Format: ADME, cell-based. Summed up:
as §2

In data set [6] the target is T3, Aryl hydrocarbon receptor. The data set can be described thus: Agonist activity at AhR in human A549 cells assessed as increase in UGT1A expression at 10 uM after 24 hrs by RT-qPCR analysis. Format: ADME, cell-based. The note with it: a549, 24 h. Summed up: (§3)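 A549 lung carcinoma cells grown at 37 °C in DMEM with 10% FBS, seeded 2.75 × 10^5 per well one day ahead. Treated 24 h with 10 μM or 0.5 μM compound in 0.1% final DMSO; mock was DMSO only. RNA then analysed by RT-qPCR, normalised to 18S rRNA, 2–ΔΔCt fold change vs mock; n = 3; two-tailed unpaired t-test, p < 0.05.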

Data set [7] concerns the target T3, Aryl hydrocarbon receptor. The data set can be described thus: Agonist activity at AhR in human HuH7 cells assessed as effect on GSTA1 expression at 10 uM after 24 hrs by qRT-PCR analysis. Format: cell-based. The method in brief:
as §2

Data set [8] addresses T3, Aryl hydrocarbon receptor. The data set can be described thus: Agonist activity at AhR in human HuH7 cells assessed as reduction in ALDH3A1 expression at 10 uM after 24 hrs by q-RT-PCR analysis relative to control. Format: cell-based. The method in brief: as §2
Data set [9] deals with T3, Aryl hydrocarbon receptor. Briefly: Agonist activity at AhR in human A549 cells assessed as increase in ALDH3A1 expression at 10 uM after 24 hrs by q-RT-PCR analysis. Format: cell-based. As to conditions: a549, 24 h. The method in brief: as §3
For data set [10], the target named is T3, Aryl hydrocarbon receptor. The data set can be described thus: Agonist activity at AhR in human HuH7 cells after 24 hrs by renilla luciferase reporter gene assay. Format: cell-based. Summed up:
(§4)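 Huh7 cells seeded 20 000 per well, next day co-transfected with XRE-driven firefly luciferase (pGL4.43 luc2P/XRE) and Renilla plasmids by lipofection. A day later treated 24 h at 0.1, 0.5, 5 or 10 μM, 1% final DMSO, then lysed. Luciferase read in technical triplicate; signal normalised to Renilla and to DMSO vehicle.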

The target of data set [11] is T4, AhR (aryl hydrocarbon receptor) (Homo sapiens, UniProt P35869).
T4 sequence (P35869 whole entry): T1 sequence (P35869 whole entry)
Briefly: Agonist activity at AhR in human HuH7 cells at 10 uM after 24 hrs by renilla luciferase reporter gene assay relative to control. Format: cell-based. As to conditions: read-out: FC. The method in brief: as §4
On the technique in general: Reporter assays use an easily measured gene product as a stand-in for the process of interest.

The target of data set [12] is T1, CYP1A1 (via AhR). Briefly: Agonist activity at AhR in human HuH7 cells assessed as increase in CYP1A1 expression at 0.5 uM after 24 hrs by microarray analysis relative to control. Format: ADME, cell-based. As to conditions: read-out: FC. Summed up: as §1
In data set [13] the target is T2, CYP1B1 (via AhR). Briefly: Agonist activity at AhR in human HuH7 cells assessed as increase in CYP1B1 expression at 0.5 uM after 24 hrs by microarray analysis relative to control. Format: ADME, cell-based. The note with it: read-out: FC. Summed up: as §1
Data set [14] deals with T3, Aryl hydrocarbon receptor. Briefly: Agonist activity at AhR in human HuH7 cells assessed as increase in UGT1A expression at 0.5 uM after 24 hrs by RT-qPCR analysis. Format: ADME, cell-based. The method in brief: as §2
Data set [15] concerns the target T3, Aryl hydrocarbon receptor. The data set can be described thus: Agonist activity at AhR in human A549 cells assessed as increase in CYP1A1 expression at 0.5 uM after 24 hrs by RT-qPCR analysis. Format: ADME, cell-based. The note with it: a549, 24 h. Summed up:
as §3

The target of data set [16] is T3, Aryl hydrocarbon receptor. The data set can be described thus: Agonist activity at AhR in human A549 cells assessed as increase in CYP1B1 expression at 0.5 uM after 24 hrs by RT-qPCR analysis. Format: ADME, cell-based. As to conditions: a549, 24 h. The method in brief:
as §3

In data set [17] the target is T3, Aryl hydrocarbon receptor. The data set can be described thus: Agonist activity at AhR in human A549 cells assessed as increase in UGT1A expression at 0.5 uM after 24 hrs by RT-qPCR analysis. Format: ADME, cell-based. The note with it: a549, 24 h. Summed up: as §3
Data set [18] has as its target T3, Aryl hydrocarbon receptor. Briefly: Agonist activity at AhR in human HuH7 cells assessed as effect on GSTA1 expression at 0.5 uM after 24 hrs by qRT-PCR analysis. Format: cell-based. Summed up: as §2
In data set [19] the target is T3, Aryl hydrocarbon receptor. The data set can be described thus: Agonist activity at AhR in human HuH7 cells assessed as effect on ALDH3A1 expression at 0.5 uM after 24 hrs by q-RT-PCR analysis. Format: cell-based. Summed up:
as §2

The subject of data set [20] is Huh-7. Briefly: Effect on AhR expression in human HuH7 cells at 0.5 uM after 24 hrs by qRT-PCR analysis. Format: ADME, cell-based. The note with it: huh-7, 24 h. The method in brief:
as §2

The subject of data set [21] is Huh-7. Briefly: Effect on XAP2 expression in human HuH7 cells at 0.5 uM after 24 hrs by qRT-PCR analysis. Format: ADME, cell-based. The note with it: huh-7, 24 h. The method in brief:
as §2

For data set [22], the system named is A549. Briefly: Effect on AhR expression in human A549 cells at 0.5 uM after 24 hrs by qRT-PCR analysis. Format: ADME, cell-based. As to conditions: a549, 24 h. The method in brief: as §3
Data set [23] deals with A549. The data set can be described thus: Effect on XAP2 expression in human A549 cells at 0.5 uM after 24 hrs by qRT-PCR analysis. Format: ADME, cell-based. As to conditions: a549, 24 h. The method in brief: as §3

A value given as a limit tells only on which side of the number the result lay.

For `O=C1Nc2ccccc2/C1=C/c1nc2ccccc2c(=O)[nH]1`, the EC50 (commonly the midpoint of the concentration-response curve) with Huh-7 [1] came to 31.3 µM. Moreover, the results for the fold induction at 24 h, 10 µM (on CYP1A1 (via AhR) [2]; at CYP1B1 (via AhR) [3]; in [11]) were 10.5, 8.6 and at most 17, respectively. Further, the Activity entry is “Active” in data set [4]; “Active” in [5]; “Active” in data set [6]; “Not Active” in data set [7]; “Active” in data set [9]; “Dose-dependent effect” in data set [10]. Besides, in [8], the “fold change (FC)” value turned out to be 0.65.

Take `O=C1Nc2ccccc2/C1=C\c1nnc2ccccc2c1Cl`: the EC50 in the data set with Huh-7 [1] stood at 9.6 µM. In addition, the figures for the fold induction at 24 h, 0.5 µM on CYP1A1 (via AhR) [12] and on CYP1B1 (via AhR) [13] were 3.28 and 1.35, respectively. The Activity entry in [14] was “Active”; in data set [15], “Active”; in [16], “Active”; in data set [17], “Active”; in [18], “Not Active”; in data set [19] it was “Active”. Moreover, the Activity entry with Huh-7 [20] is listed as “Not Active”; in the data set with Huh-7 [21], “Not Active”; in the data set with A549 [22] it was “Not Active”; in the data set on A549 [23] it was “Not Active”; in [10], “Dose-dependent effect”.
